Screening data deposited in PubChem BioAssay by several laboratories.
Ecoli WT expand: growth inhibitors of E. coli BW25113 wild type | OD600 absorbance | growth inhibition, % at 100 µM | 98,000 tested, 0.15% active | AID 710;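 active = growth inhibition above about 50% at one test dose, limit read from the data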;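 also: growth measured after 20 h incubation at 37 °C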
Ecoli tolC: E. coli tolC mutant growth inhibition; AID 573; growth inhibition, % at 10 µM (by protocol); 65,000 tested, 2.2% active; E. coli BW25113 tolC mutant growth, OD615;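 active = growth inhibition at or above a cutoff equal to the mean over every tested compound plus 3 SD, cut at about 60% in these data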;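 also: growth measured after 20 h incubation at 37 °C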
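test system = E. coli BW25113 ΔtolC::kan bacteria | medium = LB with kanamycin 50 µg/mL | signal = OD at 615 nm | schedule = 37 °C, 20 h exposure | evaluation = % inhibition of E. coli growth | compound dosing = one dose of 10 µM final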
Pyk2 oligo antag: antagonists of human Pyk2 oligomerization | Q14289 | Q293 cells, Pyk2 FERM NanoBiT luminescence; hits give low values | z-score (the deposit names both 25 µM and 10 µM) | 99,000 tested, 0.83% active | AID 1347419;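 active = Z-score of -3 or lower, scaled per plate to the spread of control and sample wells; inactive = z-score above -3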;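 also: negative z-score means lost luminescence so less FERM oligomerization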
PostGolgi yeast: growth inhibition of a yeast mutant, post-Golgi transport screen. post-Golgi transport phenotypic cell assay. inhibition, % at 10 µM. 98,000 tested, 0.9% active;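 also: yeast cells grown in 1536-well plates; yeast grown about 18 h at 30C before absorbance read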
Candida biofilm: kills Candida albicans biofilms; AID 834; C. albicans biofilm + clotrimazole, Alamar Blue; inhibition, % at 6 µM; 85,000 tested, 0.14% active;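 active = inhibition above 20%; inactive = inhibition below 20%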;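 also: preformed 24 hr biofilms exposed to compound for 48 hr; 0% = biofilm without compound and 100% = blank killed by clotrimazole plus chlorhexidine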
PostGolgi ctrl: inhibits growth of the yeast control strain. efflux-deficient yeast background strain, growth absorbance A615, 16 h. inhibition, % at 10 µM. 98,000 tested, 5% active. AID 738
Starred values were filed as active, the others as inactive. Rows were chosen to be rich in hits. Some 6.5% of all compounds tested hit in one or more screens of this group. Rule as the data show it, unless noted: active = inhibition above about 30%; inactive = the rest.

Screening Nc1cccnc1Sc1cc(Cl)c(Cl)cc1Cl returned Ecoli WT expand -4.0, Pyk2 oligo antag -0.01, PostGolgi yeast 14.7 and PostGolgi ctrl 8.4.
CCN(CC)CCCN1C(=O)C(=O)/C(=C(/O)c2ccccc2)C1c1cc(OC)ccc1OC (stereo not drawn) was read as Ecoli tolC 20.3, Pyk2 oligo antag -0.17 and Candida biofilm -0.2.
For CCCSc1nnc(NC(=O)c2nc(SC)ncc2Cl)s1 the results were Ecoli WT expand 0.0, Pyk2 oligo antag -0.68, PostGolgi yeast 2.5, Candida biofilm 0.7 and PostGolgi ctrl 34.7*.
For COc1ccc(CCNS(=O)(=O)c2ccccc2)cc1OC the results were Ecoli WT expand -2.0, Ecoli tolC -12.8, Pyk2 oligo antag -0.3, PostGolgi yeast -0.3, Candida biofilm 5.0 and PostGolgi ctrl -1.7.
For COc1cccc(CNC(=O)C2=C(C)C(=O)OC23CCC(C)CC3)c1 (stereo not drawn) the results were Ecoli WT expand 12.0, Pyk2 oligo antag 0.33, PostGolgi yeast 2.8 and PostGolgi ctrl 8.3.
For CCOC(=O)c1cc(C)n(-c2ccc(OC)c(OC)c2)c1C the results were Ecoli WT expand 7.0, Ecoli tolC 8.2, Pyk2 oligo antag -0.82, PostGolgi yeast -6.4, Candida biofilm 0.1 and PostGolgi ctrl 8.3.
For CCOC(=O)C1=C(c2ccccc2)O/C(=C(/C#N)C(F)(F)F)S1 the results were Ecoli WT expand -1.0, PostGolgi yeast 3.3, Candida biofilm -1.4 and PostGolgi ctrl 39.1*.
COc1ccccc1-c1cc(-c2ccccc2)nc(SC(C(N)=O)c2ccccc2)c1C#N (stereo not drawn) was read as Ecoli WT expand 7.0, Pyk2 oligo antag -2.87, PostGolgi yeast 11.6 and PostGolgi ctrl 2.4.
CCC(C)Cn1c(C(C)O)nc2ccccc21 (stereo not drawn) was read as Ecoli WT expand 0.0, Pyk2 oligo antag 0.72, PostGolgi yeast 2.5, Candida biofilm 4.7 and PostGolgi ctrl 2.2.
COc1c(C)cc(Br)cc1C(=O)Nc1cccc(-c2nc3ncccc3o2)c1 was read as Ecoli WT expand -1.0, Ecoli tolC 37.6, PostGolgi yeast -7.2 and PostGolgi ctrl 40.7*.
Screening COc1ccc(N(CC(=O)Nc2cccc(C)c2C)S(=O)(=O)c2c(C)n[nH]c2C)cc1 returned Ecoli WT expand 10.0, Ecoli tolC 13.7, Pyk2 oligo antag -3.26*, PostGolgi yeast 0.9, Candida biofilm 3.3 and PostGolgi ctrl -7.1.
`CCCCC(=O)Nc1ccc(F)c(Cl)c1` gave Ecoli WT expand 15.0, Ecoli tolC 10.3, Pyk2 oligo antag 0.52, PostGolgi yeast -13.3, Candida biofilm -0.7 and PostGolgi ctrl 6.7.
For c1ccc(N2CCN(c3ccccc3)C2c2ccncc2)cc1 the results were Ecoli WT expand -2.0, Pyk2 oligo antag -0.18, PostGolgi yeast 7.0, Candida biofilm 8.2 and PostGolgi ctrl 30.8*.
CCOc1ccc(Cl)cc1S(=O)(=O)N1CCN(c2ccc(C)c(C)c2)CC1 was read as Ecoli WT expand -9.0, Pyk2 oligo antag -2.86, PostGolgi yeast -10.4, Candida biofilm 3.7 and PostGolgi ctrl 12.7.
For COc1cccc(-c2nc(N3CC(C)CC(C)C3)c3ccccc3n2)c1O (stereo not drawn) the results were Ecoli WT expand -22.0, Ecoli tolC 2.6, Pyk2 oligo antag 1.02, PostGolgi yeast 0.6 and PostGolgi ctrl 74.7*.
Screening Cc1nn(-c2ccccc2)c(C)c1/C=N/NC(=O)c1cccs1 returned Pyk2 oligo antag -0.79.
`CCOC(=O)c1c(C)n(C)c2ccc(OCCN(C)C)cc12` gave Ecoli WT expand -2.0, Pyk2 oligo antag 1.26, PostGolgi yeast 2.7, Candida biofilm 3.9 and PostGolgi ctrl 10.7.
Screening COc1cc(/C=N/N(C)c2ccccc2)cc(Cl)c1O returned Ecoli WT expand 6.0, Pyk2 oligo antag -3.05*, PostGolgi yeast 1.8, Candida biofilm 5.4 and PostGolgi ctrl 47.7*.
Screening O=C(NCc1ccco1)C(c1cccs1)N(C(=O)Cc1cccs1)c1ccccc1 (stereo not drawn) returned Ecoli WT expand -3.0, Ecoli tolC 18.6, Pyk2 oligo antag 0.55, PostGolgi yeast 37.6*, Candida biofilm 3.7 and PostGolgi ctrl 7.5.
`COc1ccc(CN2CC(C(=O)NCCCN3CCOCC3)CC2=O)cc1` (stereo not drawn) gave Ecoli WT expand 5.0, Ecoli tolC -26.0, Pyk2 oligo antag -1.13, PostGolgi yeast -4.8 and PostGolgi ctrl 34.5*.
Screening O=C(Nc1ccc(N2CCN(C(=O)c3ccc(Cl)cc3)CC2)cc1)c1ccc(Br)o1 returned Ecoli WT expand -2.0, Ecoli tolC 30.8, Pyk2 oligo antag 0.7, PostGolgi yeast 20.8, Candida biofilm 11.5 and PostGolgi ctrl 54.1*.
Screening CC(C)N1CC(C(=O)O)CC1=O (stereo not drawn) returned Ecoli WT expand 1.0, Pyk2 oligo antag 0.13, PostGolgi yeast 8.7, Candida biofilm -2.4 and PostGolgi ctrl 0.9.
For CN1CCN(CC(=O)N2CCn3c4c(c5cc(C6CCCCC6)ccc53)CCCC42)CC1 (stereo not drawn) the results were Ecoli WT expand 8.0, Ecoli tolC 100.0*, Pyk2 oligo antag -0.85, PostGolgi yeast 53.2*, Candida biofilm 0.2 and PostGolgi ctrl 86.5*.
Screening COc1ccccc1NC(=S)N(Cc1ccco1)Cc1cc2cc(C)c(C)cc2[nH]c1=O returned Pyk2 oligo antag -0.52.
Screening O=C(Nc1ccc(Cl)c(Cl)c1)N1CCSC1c1ccco1 (stereo not drawn) returned Ecoli WT expand 18.0, Ecoli tolC 100.0*, Pyk2 oligo antag 0.6, PostGolgi yeast -6.9, Candida biofilm 9.6 and PostGolgi ctrl 7.2.
For O=C(c1noc2c1CCc1ccccc1-2)N1CCc2ccccc2C1 the results were Ecoli WT expand -8.0, Ecoli tolC 86.6*, PostGolgi yeast 0.6, Candida biofilm 9.6 and PostGolgi ctrl 33.2*.
CCC1CCCCN1c1ccc([N+](=O)[O-])cc1/C=N/NC(=O)Cn1c2ccccc2c(=O)c2ccccc21 (stereo not drawn) was read as Ecoli WT expand -14.0, Pyk2 oligo antag -0.87, PostGolgi yeast 4.7 and PostGolgi ctrl 23.1.
Screening O=C(COc1ccccc1)N1CCN(c2nnc(-c3ccccc3)c3ccccc23)CC1 returned Ecoli WT expand -2.0, Ecoli tolC 31.2, Pyk2 oligo antag -1.65, PostGolgi yeast 3.4, Candida biofilm 0.5 and PostGolgi ctrl 17.6.
`CCN(CC)c1ccc2cc(C(C)=O)c(=O)oc2c1` gave Ecoli WT expand 2.0, Pyk2 oligo antag -0.89, PostGolgi yeast 1.4, Candida biofilm 0.9 and PostGolgi ctrl 5.6.
